Measured values published in ChEMBL document CHEMBL2417509, “Synthesis and biological evaluation of prodigiosene conjugates of porphyrin, estrone and 4-hydroxytamoxifen” (2013).

What was measured:
Type in all cases: functional
MDA-MB-435 = assay: Cytotoxicity against human MDA-MB-435 cells after 2 days by sulforhodamine B assay; conditions: MDA-MB-435, 48 h
Summary of the method: (§1)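 NCI60 multi-dose screen, 59 human tumour lines available. Cells exposed to compound across a 5-log mol/L concentration range for 2 days, then fixed and stained with sulphorhodamine B, optical density read. Growth inhibition calculated against time-zero control and untreated cells. GI50 derived from the dose series, average of two replicates.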

NCI-H522 = assay: Cytotoxicity against human NCI-H522 cells after 2 days by sulforhodamine B assay; conditions: NCI-H522, 48 h; summary of the method: as §1
HOP-92 = assay: Cytotoxicity against human HOP92 cells after 2 days by sulforhodamine B assay; conditions: HOP-92, 48 h; summary of the method: as §1
HT-29 = assay: Cytotoxicity against human HT-29 cells after 2 days by sulforhodamine B assay; conditions: HT-29, 48 h; summary of the method: as §1
NCI-H23 = assay: Cytotoxicity against human NCI-H23 cells after 2 days by sulforhodamine B assay; conditions: NCI-H23, 48 h; summary of the method: as §1
OVCAR-5 = assay: Cytotoxicity against human OVCAR5 cells after 2 days by sulforhodamine B assay; conditions: OVCAR-5, 48 h; summary of the method: as §1
SNB-19 = assay: Cytotoxicity against human SNB19 cells after 2 days by sulforhodamine B assay; conditions: SNB-19, 48 h
Summary of the method: (§2)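 NCI DTP NCI60 multi-dose screen (59 human tumour lines available). Cells exposed to compound over a 5-log mol/L concentration range for 2 days, then fixed and stained with sulphorhodamine B, with optical density read. Growth inhibition calculated relative to time-zero cells and untreated cells, giving GI50 (half-maximal growth inhibition concentration). Average of two replicates.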

OVCAR-4 = assay: Cytotoxicity against human OVCAR4 cells after 2 days by sulforhodamine B assay; conditions: OVCAR-4, 48 h; summary of the method: as §1
CAKI-1 = assay: Cytotoxicity against human CAKI-1 cells after 2 days by sulforhodamine B assay; conditions: CAKI-1, 48 h; summary of the method: as §1
T47D = assay: Cytotoxicity against human T47D cells after 2 days by sulforhodamine B assay; conditions: 48 h; summary of the method: as §2
SF-295 = assay: Cytotoxicity against human SF295 cells after 2 days by sulforhodamine B assay; conditions: SF-295, 48 h; summary of the method: as §1
786-0 = assay: Cytotoxicity against human 786-0 cells after 2 days by sulforhodamine B assay; conditions: 786-0, 48 h; summary of the method: as §1
LOX IMVI = assay: Cytotoxicity against human LOXIMVI cells after 2 days by sulforhodamine B assay; conditions: 48 h; summary of the method: as §1
SN12C = assay: Cytotoxicity against human SN12C cells after 2 days by sulforhodamine B assay; conditions: 48 h; summary of the method: as §1
[1] = Cytotoxicity against human NCI-ADR-RES cells after 2 days by sulforhodamine B assay; conditions: 48 h; summary of the method: as §1
MOLT-4 = assay: Cytotoxicity against human MOLT4 cells after 2 days by sulforhodamine B assay; conditions: MOLT-4, 48 h; summary of the method: as §1
NCI-H460 = assay: Cytotoxicity against human NCI-H460 cells after 2 days by sulforhodamine B assay; conditions: NCI-H460, 48 h; summary of the method: as §1
M14 = assay: Cytotoxicity against human M14 cells after 2 days by sulforhodamine B assay; conditions: M14, 48 h; summary of the method: as §1
A549 = assay: Cytotoxicity against human A549/ATCC cells after 2 days by sulforhodamine B assay; conditions: A549, 48 h; summary of the method: as §1
MDA-MB-468 = assay: Cytotoxicity against human MDA-MB-468 cells after 2 days by sulforhodamine B assay; conditions: MDA-MB-468, 48 h; summary of the method: as §1
U-251 = assay: Cytotoxicity against human U251 cells after 2 days by sulforhodamine B assay; conditions: U-251, 48 h; summary of the method: as §2
HCT-116 = assay: Cytotoxicity against human HCT116 cells after 2 days by sulforhodamine B assay; conditions: HCT-116, 48 h; summary of the method: as §1
TK-10 = assay: Cytotoxicity against human TK10 cells after 2 days by sulforhodamine B assay; conditions: TK-10, 48 h; summary of the method: as §2
DU-145 = assay: Cytotoxicity against human DU145 cells after 2 days by sulforhodamine B assay; conditions: DU-145, 48 h; summary of the method: as §1
SK-OV-3 = assay: Cytotoxicity against human SKOV3 cells after 2 days by sulforhodamine B assay; conditions: SK-OV-3, 48 h; summary of the method: as §1
A498 = assay: Cytotoxicity against human A498 cells after 2 days by sulforhodamine B assay; conditions: A498, 48 h; summary of the method: as §1
SF-539 = assay: Cytotoxicity against human SF539 cells after 2 days by sulforhodamine B assay; conditions: SF-539, 48 h; summary of the method: as §1
SF-268 = assay: Cytotoxicity against human SF268 cells after 2 days by sulforhodamine B assay; conditions: SF-268, 48 h; summary of the method: as §1
NCI-H322M = assay: Cytotoxicity against human NCI-H322M cells after 2 days by sulforhodamine B assay; conditions: 48 h; summary of the method: as §1
[2] = read-out: LC50 (the source's name)

SMILES: CC/C(=C(/c1ccc(OCCN(C)C)cc1)c1ccc(OC(=O)CCC(=O)C2=C(C)/C(=C/c3[nH]c(-c4ccc[nH]4)cc3OC)N=C2C)cc1)c1ccccc1
- GI50 (MDA-MB-435): 2.55 µM
- TGI (MDA-MB-435): 10.3 µM
- CC50 (MDA-MB-435; [2]): 50.5 µM
- GI50 (NCI-H522): 1.95 µM
- LC50 (NCI-H522): 28 µM
- TGI (NCI-H522): 5.89 µM
- GI50 (HOP-92): 0.76 µM
- TGI (HOP-92): 4.12 µM
- CC50 (HOP-92; [2]): 26.4 µM
- GI50 (HT-29): 0.44 µM
- LC50 (HT-29): 45.7 µM
- TGI (HT-29): 11.1 µM
- GI50 (NCI-H23): 4.03 µM
- LC50 (concentration killing 50% of cells) (NCI-H23): 70 µM
- TGI (NCI-H23): 18.7 µM
- GI50 (OVCAR-5): 6.99 µM
- LC50 (OVCAR-5): 53.1 µM
- TGI (OVCAR-5): 22 µM
- GI50 (SNB-19): 5.49 µM
- TGI (SNB-19): 21.9 µM
- CC50 (SNB-19; [2]): 65.9 µM
- GI50 (OVCAR-4): 1.5 µM
- LC50 (concentration killing 50% of cells) (OVCAR-4): 61.5 µM
- TGI (OVCAR-4): 14.8 µM
- GI50 (CAKI-1): 2.69 µM
- LC50 (concentration killing 50% of the cells present at time zero) (CAKI-1): 58.3 µM
- TGI (CAKI-1): 16.1 µM
- GI50 (T47D): 1.35 µM
- LC50 (concentration killing 50% of cells) (T47D): > 100 µM
- TGI (T47D): 8.13 µM
- GI50 (SF-295): 2.63 µM
- LC50 (SF-295): > 100 µM
- TGI (SF-295): 9.12 µM
- GI50 (786-0): 2.19 µM
- LC50 (concentration killing 50% of cells) (786-0): > 100 µM
- TGI (786-0): 5.77 µM
- GI50 (LOX IMVI): 0.44 µM
- LC50 (LOX IMVI): 5.13 µM
- TGI (LOX IMVI): 1.62 µM
- GI50 (SN12C): 3.09 µM
- TGI (SN12C): 19.1 µM
- CC50 (SN12C; [2]): 66.6 µM
- GI50 [1]: 3.63 µM
- TGI [1]: 16.1 µM
- CC50 [1, 2]: 74.5 µM
- GI50 (MOLT-4): 0.98 µM
- TGI (MOLT-4): 4.22 µM
- CC50 (MOLT-4; [2]): > 100 µM
- GI50 (NCI-H460): 3.52 µM
- LC50 (NCI-H460): > 100 µM
- TGI (NCI-H460): 14.4 µM
- GI50 (M14): 2.09 µM
- TGI (M14): 5.19 µM
- CC50 (M14; [2]): > 100 µM
- GI50 (A549): 2.66 µM
- LC50 (concentration giving 50% net cell kill) (A549): 55.9 µM
- TGI (A549): 10.6 µM
- GI50 (MDA-MB-468): 3.06 µM
- LC50 (MDA-MB-468): 61.3 µM
- TGI (MDA-MB-468): 15.5 µM
- GI50 (U-251): 1.52 µM
- LC50 (U-251): 33.2 µM
- TGI (U-251): 7.17 µM
- GI50 (HCT-116): 0.82 µM
- LC50 (concentration killing 50% of cells vs time zero) (HCT-116): > 100 µM
- TGI (HCT-116): 3.28 µM
- GI50 (TK-10): 4.9 µM
- LC50 (TK-10): 41.7 µM
- TGI (TK-10): 15.8 µM
- GI50 (DU-145): 3.28 µM
- LC50 (concentration killing 50% of starting cells) (DU-145): 41.2 µM
- TGI (DU-145): 16.8 µM
- GI50 (SK-OV-3): 7.17 µM
- LC50 (concentration killing 50% of starting cells) (SK-OV-3): > 100 µM
- TGI (SK-OV-3): 30.1 µM
- GI50 (A498): 2.96 µM
- LC50 (A498): 44.2 µM
- TGI (A498): 16.8 µM
- GI50 (SF-539): 2.62 µM
- LC50 (SF-539): 40.3 µM
- TGI (SF-539): 9.55 µM
- GI50 (SF-268): 2.63 µM
- LC50 (concentration killing 50% of cells) (SF-268): > 100 µM
- TGI (SF-268): 18.3 µM
- GI50 (NCI-H322M): 11.6 µM
- LC50 (concentration killing 50% of cells) (NCI-H322M): 57.5 µM
- TGI (NCI-H322M): 25.7 µM
